Values after ≈ are worked out from the molar mass of the structure shown.
Legend:
Format in all cases: functional, cell-based
[1] = system: A2780; experiment: Cytotoxicity against human A2780 cells by MTT assay
Outline: (§1)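 5-day MTT test on human tumor cells (KB epidermoid, HCT-8 ileocecal carcinoma, A2780 epithelial); cell-generated MTT-formazan solubilized in dimethyl sulfoxide and read as a measure of cell growth.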

[2] = system: KB; experiment: Cytotoxicity against human KB cells by MTT assay; outline: as §1
[3] = Cytotoxicity against HCT cells by MTT assay; conditions: Homo sapiens; outline: as §1

SMILES	IC50 [1] [µg/mL]	IC50 [2] [µg/mL]	IC50 [3] [µg/mL]
CCCCCCCC[C@@H](O)[C@H]1CC[C@H]([C@H]2CC[C@H]([C@H](O)CCCCCCCCCCC[C@@H](O)CCC3=C[C@H](C)OC3=O)O2)O1 [CALAMISTRIN G]	0.00197 (≈ 0.00316 µM)	0.02 (≈ 0.0321 µM)	0.00331 (≈ 0.00531 µM)
CCCCCCCCCC[C@H](O)[C@H]1CC[C@H]([C@H](O)CCCCCC(O)CCCCCCCCCCC2=C[C@H](C)OC2=O)O1 (some centres not stated) [CALAMISTRIN D]	0.431 (≈ 0.708 µM)	0.0273 (≈ 0.0448 µM)	0.0732 (≈ 0.12 µM)
CCCCCCCC[C@H](O)[C@H]1CC[C@H]([C@H]2CC[C@H]([C@H](O)CCCCCCCCCCCC(O)CCC3=C[C@H](C)OC3=O)O2)O1 (some centres not stated) [CALAMISTRIN F]	0.0366 (≈ 0.0588 µM)	0.051 (≈ 0.0819 µM)	0.00227 (≈ 0.00364 µM)
CCCCCCCCCC[C@@H](O)[C@H]1CC[C@H]([C@H](O)CCCCCC(O)CCCCCCCCCCC2=C[C@H](C)OC2=O)O1 (some centres not stated) [CALAMISTRIN C]	0.00315 (≈ 0.00517 µM)	0.0605 (≈ 0.0994 µM)	0.00473 (≈ 0.00777 µM)
